Reference: the EternaBench riboswitch data

Tested on: MS2 coat protein
Test: apparent Kd, MS2 coat protein; higher = weaker binding; RNA-MaP array; FMN 200 µM where present
Procedure, shortened: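 Apparent Kd: the median of filtered binding-curve fits from single clusters. Designs were transcribed on Illumina sequencing-chip clusters by stalled E. coli RNA polymerase and titrated with SNAP-549-labelled MS2 coat protein from 0.7 or 1.5 nM, doubling to 3 µM, in 100 mM Tris-HCl pH 7.5, 80 mM KCl, 4 mM MgCl2, BSA, DTT, yeast tRNA and Tween-20. Each series ran without and then with constant ligand, and green signal was normalised to red-channel RNA signal and control-cluster median Fmax.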

[1] = designed as: OFF switch for flavin mononucleotide, no ligand
[2] = ligand present: flavin mononucleotide, designed as: OFF switch for flavin mononucleotide
[3] = designed as: ON switch for flavin mononucleotide, no ligand
[4] = ligand present: flavin mononucleotide, designed as: ON switch for flavin mononucleotide

Sequence | apparent Kd [1] | apparent Kd [2] | apparent Kd [3] | apparent Kd [4]
CAGUUCUGAGGAUAUCCACCCUCGUACAUGAGGAUCACCCAUGUUUCCCUCUGGGCUUUCGGAGAAGGCAGGUAUC | 51.4 nM | 50.4 nM | – | –
AAUGCCAAUGAAGGAUAUACAAACAUGAGGAUCACCCAUGUGUCUUUCGUGUAACUGGAAUUCGGGUAGAAGGUCAUUGACAUA | 34.5 nM | 26.9 nM | – | –
AAAAAACAUGAGGAUCACCCAUGUGAGGAUAUCCAAAAGUCAAAGAAAAAGACGAAAAGGAGAAGGCACAAAAA | 72.8 nM | 84.8 nM | – | –
GCAACGCUUGACAUGAGGAUCACCCAUGUUAGAUUGUUAUGUCAGGAUAUAGUCUAGAAACUAGACUAGAAGGGAUAUGUUGCU | – | – | 269 nM | 44.2 nM
CAACCACAUGAGGAUCACCCAUGUGAGGAUAUGAUACUAUGUACUUCGGUACAUAGUAUCAGAAGGCACAGGUG | 82 nM | 73.4 nM | – | –
AUGGAUACCACAGGAUAUGCCCGGGAUACCCGGGCAGAAGGGUGGUCCAUCCUAUGUAAAUACAUGAGGAUCACCCAUGUGUCC | – | – | 351 nM | 257 nM
GUUAAGGUAGGAUAUACGAUAAUAUAGGGUAGAUAUAUAACACAUGAGGAUCACCCAUGUAGAAGGACCAAGUG | 41.5 nM | 170 nM | – | –
AAGAGUAGAGGAUAUAUAUGAAAAGAGUCGAAAGACUCAAAACAUGAGGAUCACCCAUGUAGAAGGCUACUCAA | 17.8 nM | 21.1 nM | – | –
ACAGCAGUAGGAUAUACAUCACCAUCCGACCGUUGAUUUCAACAUGAGGAUCACCCAUGUAGAAGGGCUAGUUG | 93.2 nM | 65.7 nM | – | –
CCAAUGUAAGGAUAUGACAAUGGUAUCUUCGGAUACCAUUGUCAGAAGGUACAUGAGGAUCACCCAUGUAUAAA | 18.7 nM | 41.1 nM | – | –
GAGUGCUGAGGAUAUACAUGAGGAUCACCCAUGUGCUUCAGCUAGGAGACUAGCAUUGGUAGAAGGCAGUACUC | 11.2 nM | 46 nM | – | –
GAUUCGCGUGAGAAGGACAUGAGGAUCACCCAUGUAGGAUAUCACGGUCCUUAGAGGAUUUCAAACCGUACUGGGUCAUAGUGU | – | – | 15.2 nM | 6.7 nM
UUAUGAGCGAUAGGAUAUACUGAGAUUGAAUGGGUAGAAGGAUCAAUUGUGUGGAAGACAUGAGGAUCACCCAUGUUACGGGCC | – | – | 104 nM | 337 nM
UUAUACGUUGAGGAUAUGCGACUUAGUAUAGUUGUAGAAGGCGAUACAUGAGGAUCACCCAUGUUUAUGGGCAU | 220 nM | 300 nM | – | –
UUUCGGCAUGUAGGAUAUGGAUCCGAUUAGGAUUUAGAAGGACAUGAGGAUCACCCAUGUGCAUUUAAUUGGUCAUUACCGUUU | 58.5 nM | 95.2 nM | – | –
GUGCUGCAACGGUGCACGAGACAUGAGGAUCACCCAUGUGACAGAAGGGACUUGUUAAAGGUAGGUCAGGAUAUGUCUUAAAAG | – | – | 191 nM | 53.1 nM
UAGAUGGGAGGAUAUGCAUAGAUACAGAUUCAUGUAGUGCUACAUGAGGAUCACCCAUGUAGAAGGCCCGUCUU | 21.2 nM | 225 nM | – | –
UUUUAACAUGAGGAUCACCCAUGUGAGGAUAUCGAUUUUUUUAUUAAUAUUAAUAAAACGAGAAGGCACAUUUU | 76.2 nM | 75.9 nM | – | –
GCCUAGCCCAAGCCCACGGCAUCACAGGAUAUGCCGAUAACAUGAGGAUCACCCAUGUCAACUCCGCAGAAGGGUGAUAUCGUG | – | – | 75.9 nM | 10 nM
AAAACAUACCGAGGAUAUUCAUAUAAUAAAUAAACAUGAGGAUCACCCAUGUGGCGAAAGCCUAGGGAGAAGGCGGAAUGCUAA | – | – | 149 nM | 31.8 nM
AGUCGGAGCAGAGGAUAUACAUGAGGAUCACCCAUGUAAAUGAAAGAUAAGCUGGAAACAGCAAUGUAGAAGGCUGCUCCGACA | 19.2 nM | 91.6 nM | – | –
GCCAUCGUAUGAGGAUAUGGCACCGAAACGGUGCCAGAAGGCAUGUCAAUAGACAUGAGGAUCACCCAUGUGUUAUCGAUGGCC | – | – | 84.9 nM | 11.7 nM
AGCUGGUGACAGCAUCCAUCAUGACAUGAGGAUCACCCAUGUAGAAGGCUGUACGGUUACCGUACAGAGGAUAUACAAUGAUGG | 7.73 nM | 8.21 nM | – | –
AUCAGCUCGUCAGGAUAUACGUCACUGCGUCCGCAGUGUGGUAAGAUCACAUGAGGAUCACCCAUGUAGAAGGGACGAGCUGAU | 13.8 nM | 264 nM | – | –
AGGGAGUGAGGAUAUACGAAAUAAAAAGAAGGAAAAAAAGAGUAGAAGGCACAUGAGGAUCACCCAUGUGAGAA | 22 nM | 19.5 nM | – | –
AAUACUUAGUAAGGAUAUACUAGCGAUUAGCUUGUAGAAGGUACAGUCUUAUGUAUAACAUGUUAACAUGAGGAUCACCCAUGU | – | – | 67.2 nM | 35.1 nM
UUUCAGUCAGGAUAUCGUUAAUUUAAUUGUUUGUUUUAGUUCGAGAAGGGACAUGAGGAUCACCCAUGUAAUUU | 33.1 nM | 51.3 nM | – | –
AAAGUGUGAAGCAGGGUGCUACAUGAGGAUCACCCAUGUCGGAGAAGGGCGCCGUUUCGCAGGGUGUAGGAUAUCUGGCGUGCA | 132 nM | 109 nM | – | –

Sequence | apparent Kd [1] | apparent Kd [2] | apparent Kd [3] | apparent Kd [4]
GACUACGAGGGAGGAUAUCCUCAUUAAUUUGGUGGAGAAGGCCCUCUACAUGAGGAUCACCCAUGUAUCGCUAUAGUCAGACAU | – | – | 9.92 nM | 6.95 nM
GUCAGCUCGUGAGGAUAUACAUGUGCUGGAAACAGCACUAUUAUGUUCACAUGAGGAUCACCCAUGUAGAAGGCACGAGCUGAU | 16.2 nM | 24.9 nM | – | –
AAUAAACAUGAGGAUCACCCAUGUCAGGAUAUGCGUCUAUCCUUAUACCAUAGAUACGGCAGAAGGGACUAAUA | 24.9 nM | 31 nM | – | –
GGUACUCAAAGAGUACUUGGUCGAACAUGAGGAUCACCCAUGUAGGAUAUACAAAGCAAGAAGUAGUAGAAGGACAUGUGCAGC | 12.9 nM | 16.2 nM | – | –
CGCUAAUUAAUUAUAUUAAUUAUACAGGAUAUGUAACAUGAGGAUCACCCAUGUAUUCAAUGUAAACAGAAGGGUAUAUUAGCG | 10.7 nM | 16.2 nM | – | –
ACAUGGAAUACAGGAUAUGUAAGUUUUAAGUAGAUUGGUUAUUACUUUACAACAGAAGGGUAAUACAUGAGGAUCACCCAUGUA | – | – | 19.1 nM | 16 nM
CCUCCACAUUAGGAUAUCGUCACAGAAAUGUGACGAGAAGGAAUGACAUGAGGAUCACCCAUGUUAACGUGAUG | 34.4 nM | 195 nM | – | –
AGCAACAUGAGGAUCACCCAUGUUGGUUCGAAAACGGACUCACAGGAUAUGCAACGUGAUCGUUUGCAGAAGGGUGCGUCCUCA | – | – | 18.4 nM | 28.4 nM
UCCGUACUAGGAUAUACAGCAAAAUCAAACAAAUUCCUCAAACAUGAGGAUCACCCAUGUAGAAGGAGUACCAA | 17.4 nM | 14.7 nM | – | –
AUAAUUUUAUAUAUCUUAUUUAUCAGAAGGCAUAACAUGAGGAUCACCCAUGUAUAUUAUAGUUAUGAGGAUAUGAUUUAGUUA | 8.04 nM | 8.85 nM | – | –
UGGUUUAGUGUUAGGAUAUAAUCCGAAGUCAGCGAUUAGAAGGAACAUGAGGAUCACCCAUGUUUUAGAUAACC | 16 nM | 16.9 nM | – | –
UUCAUGUGAGGAUAUGUGUACUGUUUUUUGUUUAGAUGUACACAGAAGGCACAUGAGGAUCACCCAUGUAGUAC | 49.5 nM | 20.4 nM | – | –
CAGGUAGACUGAGGAUAUACAUUAAACAGCUAGUCUAUCUAGCUGCUCACAUGAGGAUCACCCAUGUAGAAGGCAGUCUGCCUG | 26.1 nM | 75 nM | – | –
UCUCUUGGGCAAGGAUAUCCUGCGCGGUUCCGGUUCGUGUCUGUCACAUGAGGAUCACCCAUGUGGGAGAAGGUGCCUGCGGUU | 17.7 nM | 25.5 nM | – | –
CAGUGCUGUCGAGAGGAUAUGCGGUGAUGGACAUGAGGAUCACCCAUGUUAGCGACAGCAUCACGGCAGAAGGCUCUACCCACUG | – | – | 29.4 nM | 17 nM
GCAGCCGAUGCAGGAUAUCAGCACGUGUAGUGCUGAGAAGGGCACAUGAGGAUCACCCAUGUGAUCAAUUAAUAUCGAUGCUGC | 6.56 nM | 14.3 nM | – | –
CUGCCUUAUGUAGGAUAUGCAUAGCAUUGCUAUGCAGAAGGACAUGAGGAUCACCCAUGUAUGUAAUCAAUACAUAUCUGGCAG | 20.4 nM | 119 nM | – | –
CGCACUAUACAUGAGGAUCACCCAUGUUAUUAUGAGAUAGUCAGAAGGCAUUGUUUGUGAAAUUAUGAGGAUAUGAAUAGUGCG | – | – | 146 nM | 79.3 nM
UGAGCUUGAGGAUAUACAUGACGUGCCGUAGCACGAGGUCUACAUGAGGAUCACCCAUGUAGAAGGCAAGUUCU | 29.6 nM | 192 nM | – | –
GCGAUAAACGAGGAUAUCGUAUCGGAAACGAUACGAGAAGGUGUAACAUGAGGAUCACCCAUGUUCCUCAACGC | 38.4 nM | 38.4 nM | – | –
GGACGUGACAUUAACAUGAGGAUCACCCAUGUCAAAAGACAUGAGGAUAUGGAUCCGAAAAGGAUCCAGAAGGCAUGCACGUCC | – | – | 587 nM | 37.1 nM
GUGGUCAGACAUGAGGAUCACCCAUGUGGAAUAAAUAAGGAACAGGAUAUGGAAUAUAGGAUAUACCAGAAGGGUUGGUUGGUG | – | – | 72.3 nM | 82.4 nM
AAGGUGAGAGGAUAUACAUGAGGAUCACCCAUGUGCCGGCCCUCCACAUAUGCCUUGUGUAGAAGGCUCCCGAA | 14.5 nM | 14.9 nM | – | –
AUUUUUUGUCAUGUACAUGAGGAACAUGAGGAUCACCCAUGUAGAAGGAAUUUUUUUAAGUUUAGUUAGGAUAUACAUAUAUUU | 53.9 nM | 30 nM | – | –
UCCUUACAUGAGGAUCACCCAUGUCAGGAUAUCUCCACACUGCGCUUGCGCAGUGUAUAGAGAAGGGACGGGCU | 34.2 nM | 26.2 nM | – | –
UACAUUACUUAGAAGGGAUAUAUAUAAUUUUAGUCAGGAUAUAGAUACAGUACAACAUGAGGACAUGAGGAUCACCCAUGUAUU | – | – | 29.8 nM | 20.8 nM
AAGAAGUGAGGAUAUGCUGCUCGUCACGAAAGUGAUGAGUAGCAGAAGGCACAUGAGGAUCACCCAUGUAAAGA | 36.9 nM | 55.4 nM | – | –
